The source made the active and inactive calls. Non-standard residues stand in square brackets, D forms with d. Residues, ends and D or L forms follow the SMILES beside them. *: point of attachment. NHCH2CH2OH = OCCN*; Sar = CNCC(=O)O
Experiments:
Mu-type opioid receptor = Mu-type opioid receptor (Rattus norvegicus, UniProt P33535); test: Displacement of [3H]DAMGO from mu opioid receptor in Wistar rat brain membranes by liquid scintillation counting; type: cell membranes, Membrane
Mus musculus [1] = test: Analgesic activity in icv dosed CD1 mouse assessed as inhibition of heat-induced jumping behaviour after 5 to 30 mins by hot plate method; type: functional
Method in brief: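 Male CD-1 mice (25–30 g), lightly isoflurane-anaesthetised, injected i.c.v. 2 mm caudal and 2 mm lateral of bregma, 3 mm depth, 5 µL; various doses. Plate held at 55.0 ± 0.1 °C; latency to paw licking or jumping, 60 s cut-off. Baseline is the mean of three readings 15 min apart; readings at 5, 10, 15, 20 and 30 min. Result as %MPE; AD50 with 95% confidence limits by graded dose–response.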

Mus musculus [2] = test: Antinociceptive effect in icv dosed CD1 mouse assessed as increase in tail-flick latency period by tail flick test; type: functional
Method in brief: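 Male CD-1 mice (25–30 g) given i.c.v. injection under light isoflurane (2 mm caudal/2 mm lateral of bregma, 3 mm deep, 5 µL), various doses. Radiant infrared heat focused 3–4 cm from tail tip; withdrawal latency with 15 s cut-off. Baseline is the mean of three readings 15 min apart; readings at 5–30 min. Result as %MPE; AD50 with 95% confidence limits by graded dose–response.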

Rattus norvegicus = species on record: Rattus norvegicus; test: Selectivity ratio of Ki for delta opioid receptor in Wistar rat brain membranes to Ki for mu opioid receptor in Wistar rat brain membranes; type: cell membranes; conditions: Membrane
Method in brief: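 Washed Wistar rat brain membranes (0.2–0.4 mg/ml protein) incubated 30 min at 25 °C in 50 mM Tris-HCl pH 7.4 with BSA, captopril, bestatin and phosphoramidon (1 µM each). Radioligands were [3H]DAMGO (0.9–1.2 nM, μ) or [3H]Ile5,6-deltorphin-2 (0.8–1.3 nM, δ); competitor at 10^-11–10^-5 M; nonspecific binding with 10 µM naloxone. Filtration and scintillation counting; Ki by Cheng–Prusoff; δ/μ Ki ratio.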

[3] = target: Delta-type opioid receptor (Rattus norvegicus, UniProt P33533); test: Displacement of [3H]Ile5,6deltorphin-2 from delta opioid receptor in Wistar rat brain membranes by liquid scintillation counting; type: cell membranes, Membrane
Sequence of Delta-type opioid receptor (P33533 whole entry): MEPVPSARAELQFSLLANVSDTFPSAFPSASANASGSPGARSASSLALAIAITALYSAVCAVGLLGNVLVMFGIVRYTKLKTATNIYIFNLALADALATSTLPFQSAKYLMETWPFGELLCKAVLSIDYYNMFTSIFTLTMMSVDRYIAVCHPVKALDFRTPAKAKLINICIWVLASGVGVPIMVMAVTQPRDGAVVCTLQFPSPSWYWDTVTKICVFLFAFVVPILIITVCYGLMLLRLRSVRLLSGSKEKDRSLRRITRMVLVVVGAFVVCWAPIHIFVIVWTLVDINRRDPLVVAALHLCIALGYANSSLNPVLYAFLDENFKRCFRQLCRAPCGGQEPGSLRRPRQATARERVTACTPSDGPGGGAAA

[4] = Half life in human plasma at 100 ug/mL; type: ADME, cell-free
Method in brief: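 Thawed human plasma spiked with compound in DMSO to 100 µg/mL final, incubated at 37 °C. Samples taken at set times were quenched with 5% ZnSO4/MeOH/ACN (5:3:2), centrifuged, and the supernatant analysed by reversed-phase HPLC-UV (275 or 254 nm). Calibration range 10–100 µg/mL. Three independent experiments.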

Sequence of Mu-type opioid receptor (P33535 whole entry): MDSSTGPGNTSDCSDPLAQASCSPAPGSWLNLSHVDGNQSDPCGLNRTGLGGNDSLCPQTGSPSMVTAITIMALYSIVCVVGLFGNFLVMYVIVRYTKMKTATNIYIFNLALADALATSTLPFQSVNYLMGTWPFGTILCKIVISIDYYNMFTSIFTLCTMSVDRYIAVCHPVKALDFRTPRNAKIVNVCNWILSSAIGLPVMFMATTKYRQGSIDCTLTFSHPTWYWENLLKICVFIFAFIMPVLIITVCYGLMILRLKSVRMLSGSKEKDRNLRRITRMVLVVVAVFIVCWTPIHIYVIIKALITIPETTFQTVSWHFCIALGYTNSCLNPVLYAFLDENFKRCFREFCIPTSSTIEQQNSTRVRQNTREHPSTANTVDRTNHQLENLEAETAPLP

Structure (SMILES)	Ki (Mu-type opioid receptor)	AD50 (Mus musculus [1])	AD50 (Mus musculus [2])	Ratio Ki (Rattus norvegicus)	Ki [3]	half-life at 100 ug/mL [4]
CN(C(=O)[C@H](Cc1ccccc1)NC(=O)[C@@H]1CCCN1C(=O)[C@@H](N)Cc1ccc(O)cc1)[C@@H](Cc1ccccc1)C(=O)NCCO.O=C(O)C(F)(F)F	224 nM	9.44 nmol	5.56 nmol	17.2	3860 nM	
CN(C(=O)[C@H](Cc1ccccc1)N(C)C(=O)[C@@H]1CCCN1C(=O)[C@@H](N)Cc1ccc(O)cc1)[C@@H](Cc1ccccc1)C(=O)NCCO.O=C(O)C(F)(F)F	34 nM	3.77 nmol	2.65 nmol	188	6400 nM	40 min
C[C@@H](NC(=O)[C@@H](N)Cc1ccc(O)cc1)C(=O)NCC(=O)N(C)[C@@H](Cc1ccccc1)C(=O)NCCO [DAMGO]					> 10000 nM	
N[C@@H](Cc1ccc(O)cc1)C(=O)N1CCC[C@H]1C(=O)N[C@@H](Cc1ccccc1)C(=O)N[C@@H](Cc1ccccc1)C(=O)NCCO.O=C(O)C(F)(F)F	90 nM	6.66 nmol	3.44 nmol	8.9	799 nM	
CN(C(=O)[C@@H]1CCCN1C(=O)[C@@H](N)Cc1ccc(O)cc1)[C@@H](Cc1ccccc1)C(=O)N[C@@H](Cc1ccccc1)C(=O)NCCO.O=C(O)C(F)(F)F	155 nM	9.6 nmol	3.03 nmol		> 10000 nM	
CC[C@H](C)[C@H](NC(=O)[C@H](CCC(=O)O)NC(=O)[C@H](Cc1ccccc1)NC(=O)[C@H](C)NC(=O)[C@@H](N)Cc1ccc(O)cc1)C(=O)N[C@H](C(=O)NCC(N)=O)[C@@H](C)CC	> 10000 nM					
NC(=O)[C@H](Cc1ccccc1)NC(=O)[C@H](Cc1ccccc1)NC(=O)[C@@H]1CCCN1C(=O)[C@@H](N)Cc1ccc(O)cc1 [ENDOMORPHIN 2]		2.29 nmol	1.49 nmol			
CN(CC(=O)N[C@@H](Cc1ccccc1)C(=O)NCCO)C(=O)[C@@H]1CCCN1C(=O)[C@@H](N)Cc1ccc(O)cc1 (H-YP[Sar]F-NHCH2CH2OH)	> 10000 nM	inactive	inactive		> 10000 nM	
